Bioassay records from PubChem.
Only some compounds are listed: those with a hit (about 3.5% of all), similar ones and a draw of the others.
Env fusion inh – inhibitors of HIV Env-mediated cell fusion; HeLa-JRFL Env/CEM21 cell fusion, luciferase; inhibition, % at 12.3 µM; 1.1% of 360,000 active; AID 651610;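 active means mean replicate inhibition score of at least 50 and every replicate individually at or above 50; inconclusive means only one of the two criteria met; inactive means mean below 50 and not all replicates reaching 50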;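 further: 0% = plate neutral controls and 100% = maraviroc near 300 nM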
PGC1a acetyl inh – lowers PGC1a acetylation signal in U2OS cells | AlphaScreen anti-acetyl-lysine; with virally co-expressed GCN5 acetyltransferase | inhibition, % at 15.6 µM | 0.17% of 350,000 active | AID 651687;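 active means every replicate shows inhibition of at least 40%; inconclusive means mean inhibition at least 40% but some replicate below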;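 further: 0% = neutral control wells and 100% = positive control wells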
FGF22 binding – shifts melting point of recombinant human FGF22; Q9HCT0; recombinant FGF22 thermal shift, SYPRO orange fluorescence; percent of sucrose octasulfate shift, DMSO zero; activity (Tm shift, normalised), % at 9.99 µM; 1.5% of 340,000 active;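 active means mean Tm shift, scaled 0 neutral to 100 positive control, at about 1.3% or above, every replicate too, limit read from the data; inconclusive means no clear call, values can overlap the other calls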
Cneo AK release – causes C. neoformans cell lysis; adenylate kinase release luminescence, 4 h; normalised: neutral wells 0, clomiphene wells 100; lysis activity, % at 15 µM; 0.2% of 360,000 active;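 active means mean lysis activity across replicates of at least 80%, whatever share of replicates individually reach that level; inactive means mean lysis activity below 80%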
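Schedule: static 4 h at 37 °C with compound, 1 h detection; system: C. neoformans cells; benchmarks: Clomiphene as positive control; buffer or medium: fresh YPD medium; measure: luminescence rise reflecting yeast cell lysis; measured by: luminescent adenylate kinase detection reagent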
ERAP1 HTS inh – blocks human ERAP1 aminopeptidase activity; recombinant ERAP1, Leu-AMC fluorescence, 60 min; inhibition, % at 10.7 µM; 0.15% of 340,000 active; AID 652197;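 active means mean replicate inhibition of at least 30%, or all replicates individually reaching that 30% level; inactive means mean below 30% and not every replicate reaching it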;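 further: 0% = neutral control wells and 100% = L-leucinethiol positive control wells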
Target sequence (Q9NZ08 whole entry, looked up): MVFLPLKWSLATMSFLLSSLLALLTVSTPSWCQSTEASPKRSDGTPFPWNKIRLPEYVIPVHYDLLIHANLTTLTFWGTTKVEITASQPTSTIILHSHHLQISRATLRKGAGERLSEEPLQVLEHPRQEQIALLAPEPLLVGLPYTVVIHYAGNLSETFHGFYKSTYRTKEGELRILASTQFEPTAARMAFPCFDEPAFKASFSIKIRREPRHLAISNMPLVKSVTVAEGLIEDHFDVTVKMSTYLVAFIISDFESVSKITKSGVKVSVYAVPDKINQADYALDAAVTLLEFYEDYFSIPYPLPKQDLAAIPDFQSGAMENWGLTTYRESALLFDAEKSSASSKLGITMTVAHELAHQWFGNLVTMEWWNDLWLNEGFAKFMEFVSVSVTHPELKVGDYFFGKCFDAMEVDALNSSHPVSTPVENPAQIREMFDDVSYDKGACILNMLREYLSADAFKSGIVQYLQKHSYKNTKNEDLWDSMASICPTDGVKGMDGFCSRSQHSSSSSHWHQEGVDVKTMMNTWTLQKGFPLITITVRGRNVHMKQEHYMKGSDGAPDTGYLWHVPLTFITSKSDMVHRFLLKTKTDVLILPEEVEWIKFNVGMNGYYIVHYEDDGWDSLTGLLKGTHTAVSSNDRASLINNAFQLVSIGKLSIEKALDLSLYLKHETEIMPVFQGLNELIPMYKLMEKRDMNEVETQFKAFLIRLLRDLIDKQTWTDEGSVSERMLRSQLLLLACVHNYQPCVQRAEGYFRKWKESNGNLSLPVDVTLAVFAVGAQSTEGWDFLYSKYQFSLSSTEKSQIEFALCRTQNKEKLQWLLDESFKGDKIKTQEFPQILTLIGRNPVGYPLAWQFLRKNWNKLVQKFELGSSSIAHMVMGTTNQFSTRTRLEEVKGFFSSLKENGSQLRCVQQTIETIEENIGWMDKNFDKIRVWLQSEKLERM
rRNA inh HTS – inhibitors of bacterial rRNA selective over humanized ribosomes; E. coli WT GFP vs humanized-ribosome RFP mutants, fluorescence, 24 h; stronger effect = lower value; DMSO median 0, no signal -100; 1.6% of 350,000 active; GFP signal change (wild-type ribosome), % (no concentration beside the values);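 active means significant combined selectivity score with lowered wild-type GFP, culture density cut under 30%, mutant RFP and density less affected; inactive means any of these conditions unmet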
Starred values were filed as active, the others as inactive; i = inactive; ? = inconclusive; . = not tested or not shown; ! = a repeat was not active.

SMILES	Env fusion inh	PGC1a acetyl inh	FGF22 binding	Cneo AK release	ERAP1 HTS inh	rRNA inh HTS
C[C@H](CO)N1C[C@H](C)[C@H](CN(C)C(=O)Oc2ccccc2)OCc2ccccc2-c2c(n(C)c3ccccc23)C1=O	.	4	0	.	-1	-1
CCN(CC)S(=O)(=O)c1cc(NC(=O)C(C)N2CC=C(c3ccccc3)CC2)ccc1C (centres undefined)	27	.	.	.	.	.
O=c1c2ccccc2[se]n1-c1ccccc1	-6	-1	0	0	75*	.
O=C(c1cccnc1)N1Cc2ccccc2-n2nncc2C1	-36	21	44*	.	-2	5
Cc1cc(C=O)c(C)n1C(C)C	2	.	43*	.	4	12
CC1CCC(C(C)C)C(OC(=O)Cn2c(COc3ccccc3)[n+](C)c3ccccc32)C1 (centres undefined)	78*	-28	42	-7	9	-51
CN(C)c1ccc(C=C2C(=O)NC(=O)NC2=O)cc1	0	3	0	-2	0	18
C[N+](C)(C)CC1CCCC1=O (centres undefined)	-23	-7	0	.	80*	8
COc1cc(C(=O)OC2C[C@H]3CC[C@@H](C2)N3C)ccc1O (some centres undefined)	6	.	0	-1	-6	11
CC1(O)CCC2C3CCC4=CC(=O)CCC4=C3C=CC21C (centres undefined)	-82	-11	43*	5	0	-18
CCCn1c(C)cc(C=O)c1C	-18	.	0	.	5	3
COCCNC(=O)c1c(N)n(CCC(C)C)c2nc3ccccc3nc12	59*	-8	.	2	.	.
CC(=O)Nc1ccc(C=C2C(=O)NC(=O)NC2=O)cc1	63*	.	0	.	2	17
CNC(=O)OCCc1nccn1C	-4	4	.	-1	.	.
CC(=O)Nc1ccc(OCCF)cc1	-13	-4	43*	.	3	11
C[C@@H]1CN([C@@H](C)CO)C(=O)CCCn2nncc2CO[C@H]1CN(C)C(=O)Oc1cccc2ccccc12	10	1	0	88*!	-4	15
O=C(Nc1c(F)cc(F)cc1F)c1cccn(Cc2ccccc2)c1=O	6	-5	.	.	-2	-12
CN1C(=O)NC(=O)/C(=C\C=C\c2ccccc2[N+](=O)[O-])C1=O	-154	.	0	.	7	17
O=C(COC(=O)c1cc(Br)cc(Br)c1O)NC12CC3CC(CC(C3)C1)C2	7	-3	1.7*	0	-1	-16
Cc1ccc(CS(=O)(=O)CCC(=O)N2CCC3(CC2)OCCO3)cc1	.	44*	.	0	1	0
CNc1cc(Cl)c2nonc2c1[N+](=O)[O-]	i	68*	42	.	4	-58
O=C(Cc1ccccc1)N1CCCCN2[C@H](CO)[C@H](c3ccc(-c4ccccc4)cc3)[C@@H]2C1	.	-9	0	0	0	-41
COc1ccc(-n2nnnc2C(CCc2ccccc2)N2CCC3(CC2)C(=O)NCN3c2ccccc2)cc1 (centres undefined)	-3	-12	0	0	.	9
Cc1ccc(C)c(C2(O)CC(C)N(C)CC2C)c1 (centres undefined)	.	5	.	-3	.	.
COC(=O)[C@@H](N)CCCN=C(N)N[N+](=O)[O-]	0	-2	0	-1	-1	14
SMILES	Env fusion inh	PGC1a acetyl inh	FGF22 binding	Cneo AK release	ERAP1 HTS inh	rRNA inh HTS
COc1cc(/C=C2\C[C@H]3[C@@H]4CC=C5C[C@@H](N6CCCC6)CC[C@]5(C)[C@H]4CC[C@]3(C)[C@H]2O)cc(OC)c1OC	30	.	0	.	2	-21*
CC(C)OP(=O)(OC(C)C)C(NCc1ccccc1)c1ccccc1 (centres undefined)	11	3	0	-1	-3	-20*
O=C(COc1ccc(Br)cc1)N1CCN(Cc2c[nH]c3ccccc23)CC1	.	11	.	2	.	.
C[C@]12CCC3=C4CCC(=O)C=C4CC[C@H]3C1CC[C@@H]2O (some centres undefined)	56*	-10	0	0	2	-6
Clc1cc(Cl)cc(NC2=NCCS2)c1	5	5	0	2	1	-26*
CC(C)CC#Cc1ccc([C@@H]2[C@@H](CO)N3CCCCN(C(=O)Cc4ccccn4)C[C@@H]23)cc1	.	2	-1	-3	-1	-44
CCOP(=S)(OCC)N1CC1	24	0	0	-1	-1	13
Cc1ccc2c(c1)C1CN(C)CCC1N2C(=O)c1cn(-c2ccccc2)nc1-c1ccccc1 (centres undefined)	0	.	1.6*	.	5	-27
CC(=O)OC1CC2OC3C=C(C)CCC3(C)C1(C)C21CO1 (centres undefined)	.	87*	0	24	8	.
CNC(=O)OCc1n(C)cc[n+]1C	-14	.	0	.	84*	14
COC(=O)C1=C(c2cccc(OCc3ccccc3)c2)C[C@@H]2CC[C@H]1N2C(=O)NCc1ccc(OC)cc1	-112	-3	0	0	5	3
COCCOC(=O)c1c(N)n(Cc2ccc(OC)cc2)c2nc3ccccc3nc12	.	-6	.	-1	.	.
CC(=O)O[C@H]1C[C@@H]2OC3C=C(C)CCC3(C)[C@@]1(C)[C@@]21CO1 (some centres undefined)	72*	84*	0	.	1	1
Cc1c(N=Nc2c(O)n(-c3ccc(Br)cc3)c(=O)[nH]c2=O)c(=O)n(-c2ccccc2)n1C	17	-8	0	1	3	-35*
Cc1ccc(C(=O)N[C@@H](C)CN2C3=NC[C@@H](Cc4ccccc4)N3C[C@H]2Cc2ccc(O)cc2)cc1Br	75*	.	0	.	-4	-54
CCC(C)(C)n1nnnc1C(c1cccs1)N1CC=C(c2ccc(F)cc2)CC1 (centres undefined)	96*	-6	.	0	0	-8
COc1ccc(Oc2cc(NC(=O)c3nn(C)cc3[N+](=O)[O-])cc([N+](=O)[O-])c2)cc1	.	78*	0	0	0	-2
COc1ccc2c(c1OC)CN1CCc3cc4c(cc3[C@H]1C2)OCO4	.	.	.	-1	.	.
CSCCC(c1nnnn1Cc1ccccc1)N1CCC(n2c(=O)[nH]c3ccccc32)CC1 (centres undefined)	46	7	1	0	0	-10
